# According to article PMC8851455 (ACS Omega, 2022):
# pEC50: −log10 of the molar value.
# What was measured:
# [1] = system: MCF-7 cells; assay: MCF-7 cell proliferation assay; assay type: cell-based, human
# How it was run: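 MCF-7 cells exposed to test compound or E2 at six concentrations from 10–12 to 10–7 M in EA-free medium. Proliferation read as MTT product absorbance at 570 nm. Three independent trials, each in triplicate. % RME2 = 100 × (OD test − OD VC)/(max OD E2 − OD VC). EC50 from curve fitting. EEF = EC50 of E2/EC50 of sample. One-way ANOVA with Dunnett's test versus E2 at each concentration.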
# [2] = system: ERβ; settings: cited from earlier work
# [3] = system: S. typhimurium TA100; assay: Ames test, strain TA100; assay type: cell-based, Salmonella typhimurium
# [4] = system: Swiss mice; settings: 100 and 200 mg/kg; cited from earlier work
# [5] = system: zebrafish embryos; settings: at 1–50 μM; cited from earlier work
# [6] = system: chicken fetal liver; assay: TBARs level; assay type: in vivo
# [7] = system: S. typhimurium TA98; assay: Ames test, strain TA98; assay type: cell-based, Salmonella typhimurium
# [8] = system: S. typhimurium tester strains (TA98, TA100, and TA102); assay: Ames test, overall over three strains; assay type: cell-based, Salmonella typhimurium; settings: 5 × 10^–5 to 50 pmol/plate, with or without S9
# [9] = system: chicken embryo; assay: Chicken embryonic assay; assay type: in vivo; settings: for malformation rate / mortality rate / number of dead chicken embryo / number of malformation chicken embryo / weights: embryo / weights: heart / weights: liver: egg injection, day 18
# [10] = TA100 +S9, 5 × 10^–2 pmol/plate
# [11] = TA100 +S9, 5 × 10^–3 pmol/plate
# [12] = TA100 +S9, 5 × 10^–4 pmol/plate
# [13] = TA100 +S9, 5 × 10^–5 pmol/plate
# [14] = TA100 -S9, 5 × 10^–2 pmol/plate
# [15] = TA100 -S9, 5 × 10^–3 pmol/plate
# [16] = TA100 -S9, 5 × 10^–4 pmol/plate
# [17] = TA100 -S9, 5 × 10^–5 pmol/plate
# [18] = higher dose (0.5 mM: 450–500 μg/kg; E2 0.1 mM: 91 μg/kg)
# [19] = lower dose (0.05 mM: 45–50 μg/kg; E2 0.01 mM: 9.1 μg/kg)
compound,measurement,setting,value
O=c1cc(-c2ccc(O)cc2)oc2cc(O)cc(O)c12 [apigenin],EEF (estradiol equivalent factor),[1]; EC50 of E2 divided by that of the test compound,0.16
same,pEC50,"[1]; Homo sapiens, MCF7",10.21
same,max % RME2,[1]; highest % RME2 (relative maximum % E2) in test range 10^–12–10^–7 M,27%
same,binding affinity for ERβ,[2],6%
same,MI,"[3]; TA100 +S9, 0.5 pmol/plate",1.4
same,number of revertants/plate (M ± SD),"[3]; TA100 +S9, 0.5 pmol/plate",415 ± 4 revertants/plate
same,MI,"[3]; TA100 +S9, 5 pmol/plate",1.3
same,number of revertants/plate (M ± SD),"[3]; TA100 +S9, 5 pmol/plate",390 ± 4 revertants/plate
same,MI,"[3]; TA100 +S9, 50 pmol/plate",1.3
same,number of revertants/plate (M ± SD),"[3]; TA100 +S9, 50 pmol/plate",400 ± 2 revertants/plate
same,MI,[3]; [10],1.2
same,number of revertants/plate (M ± SD),[3]; [10],377 ± 15 revertants/plate
same,MI,[3]; [11],1.1
same,number of revertants/plate (M ± SD),[3]; [11],349 ± 10 revertants/plate
same,MI,[3]; [12],1.1
same,number of revertants/plate (M ± SD),[3]; [12],342 ± 14 revertants/plate
same,MI,[3]; [13],1.2
same,number of revertants/plate (M ± SD),[3]; [13],358 ± 6 revertants/plate
same,MI,"[3]; TA100 -S9, 0.5 pmol/plate",1.0
same,number of revertants/plate (M ± SD),"[3]; TA100 -S9, 0.5 pmol/plate",94 ± 4 revertants/plate
same,MI,"[3]; TA100 -S9, 5 pmol/plate",1.0
same,number of revertants/plate (M ± SD),"[3]; TA100 -S9, 5 pmol/plate",96 ± 4 revertants/plate
same,MI,"[3]; TA100 -S9, 50 pmol/plate",1.0
same,number of revertants/plate (M ± SD),"[3]; TA100 -S9, 50 pmol/plate",96 ± 8 revertants/plate
same,MI,[3]; [14],0.9
same,number of revertants/plate (M ± SD),[3]; [14],85 ± 6 revertants/plate
same,MI,[3]; [15],0.8
same,number of revertants/plate (M ± SD),[3]; [15],75 ± 13 revertants/plate
same,MI,[3]; [16],0.9
same,number of revertants/plate (M ± SD),[3]; [16],83 ± 6 revertants/plate
same,MI,[3]; [17],0.9
same,number of revertants/plate (M ± SD),[3]; [17],87 ± 6 revertants/plate
same,hepatotoxicity,[4],led to hepatotoxicity
same,developmental toxicity in zebrafish model,[5],showing developmental toxicity
same,TBARs value,[6]; higher dose (0.5 mM: 450–500 μg/kg),112.31 nmol/g
same,TBARs value,[6]; lower dose (0.05 mM: 45–50 μg/kg),103.73 nmol/g
same,MI,"[7]; TA98 +S9, 0.5 pmol/plate",1.1
same,number of revertants/plate (M ± SD),"[7]; TA98 +S9, 0.5 pmol/plate",85 ± 6 revertants/plate
same,MI,"[7]; TA98 +S9, 5 pmol/plate",1.1
same,number of revertants/plate (M ± SD),"[7]; TA98 +S9, 5 pmol/plate",80 ± 10 revertants/plate
same,MI,"[7]; TA98 +S9, 50 pmol/plate",1.0
same,number of revertants/plate (M ± SD),"[7]; TA98 +S9, 50 pmol/plate",75 ± 20 revertants/plate
same,MI,"[7]; TA98 +S9, 5 × 10^–2 pmol/plate",1.2
same,number of revertants/plate (M ± SD),"[7]; TA98 +S9, 5 × 10^–2 pmol/plate",87 ± 6 revertants/plate
same,MI,"[7]; TA98 +S9, 5 × 10^–3 pmol/plate",1.1
same,number of revertants/plate (M ± SD),"[7]; TA98 +S9, 5 × 10^–3 pmol/plate",80 ± 18 revertants/plate
same,MI,"[7]; TA98 +S9, 5 × 10^–4 pmol/plate",1.1
same,number of revertants/plate (M ± SD),"[7]; TA98 +S9, 5 × 10^–4 pmol/plate",83 ± 9 revertants/plate
same,MI,"[7]; TA98 +S9, 5 × 10^–5 pmol/plate",0.9
same,number of revertants/plate (M ± SD),"[7]; TA98 +S9, 5 × 10^–5 pmol/plate",68 ± 2 revertants/plate
same,MI,"[7]; TA98 -S9, 0.5 pmol/plate",0.9
same,number of revertants/plate (M ± SD),"[7]; TA98 -S9, 0.5 pmol/plate",9 ± 1 revertants/plate
same,MI,"[7]; TA98 -S9, 5 pmol/plate",1.3
same,number of revertants/plate (M ± SD),"[7]; TA98 -S9, 5 pmol/plate",13 ± 1 revertants/plate
same,MI,"[7]; TA98 -S9, 50 pmol/plate",1.1
same,number of revertants/plate (M ± SD),"[7]; TA98 -S9, 50 pmol/plate",11 ± 4 revertants/plate
same,MI,"[7]; TA98 -S9, 5 × 10^–2 pmol/plate",1.0
same,number of revertants/plate (M ± SD),"[7]; TA98 -S9, 5 × 10^–2 pmol/plate",10 ± 4 revertants/plate
same,MI,"[7]; TA98 -S9, 5 × 10^–3 pmol/plate",1.0
same,number of revertants/plate (M ± SD),"[7]; TA98 -S9, 5 × 10^–3 pmol/plate",10 ± 3 revertants/plate
same,MI,"[7]; TA98 -S9, 5 × 10^–4 pmol/plate",0.7
same,number of revertants/plate (M ± SD),"[7]; TA98 -S9, 5 × 10^–4 pmol/plate",7 ± 3 revertants/plate
same,MI,"[7]; TA98 -S9, 5 × 10^–5 pmol/plate",1.0
same,number of revertants/plate (M ± SD),"[7]; TA98 -S9, 5 × 10^–5 pmol/plate",10 ± 3 revertants/plate
same,Ames test outcome (signs of mutagenicity),[8],signs of mutagenicity
same,malformation rate,[9]; [18],0.0%
same,mortality rate,[9]; [18],10.0%
same,number of dead chicken embryo,[9]; [18],1
same,number of malformation chicken embryo,[9]; [18],0
same,weights: embryo,[9]; [18],21.49 ± 1.44 g
same,weights: heart,[9]; [18],0.17 ± 0.02 g
same,weights: liver,[9]; [18],0.41 ± 0.02 g
same,"fetal liver weight, lower compared with the VC",[9]; higher-dose treatment,~20%
same,malformation rate,[9]; [19],11.11%
same,mortality rate,[9]; [19],10.0%
same,number of dead chicken embryo,[9]; [19],1
same,number of malformation chicken embryo,[9]; [19],1
same,weights: embryo,[9]; [19],24.29 ± 0.03 g
same,weights: heart,[9]; [19],0.18 ± 0.02 g
same,weights: liver,[9]; [19],0.44 ± 0.02 g
